# From ChEMBL document CHEMBL2040727, “Substituted thiazoles VI. Synthesis and antitumor activity of new 2-acetamido- and 2 or 3-propanamido-thiazole analogs” (2012)
# System: OVCAR-5
# Experiment: Growth inhibition of human OVCAR5 cells at 10 uM after 48 hrs by coulter counter analysis
# Format: functional
# Conditions: OVCAR-5, 48 h, read-out: GI
# How it was run: (§1)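 Single-dose NCI 60-line panel screen of test compounds. Cells grown in RPMI 1640 with 10% FBS. Compounds dissolved in DMSO, then diluted in phosphate buffer saline (final DMSO below 1%). Wells run in duplicate at 6 × 10⁴ cells/ml. Controls held PBS and DMSO at matching dilutions. Incubation 48 h at 37 °C under humidified 5% CO2. Cells diluted tenfold in saline and counted by Coulter counter. Percent growth inhibition taken from mean-graph of treated-cell growth.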
row,SMILES,inhibition of growth at 10 µM
1,CCOC(=O)c1sc(NC(=O)CN(C)C)nc1C,< 10%

# System: SK-MEL-5
# Experiment: Growth inhibition of human SK-MEL-5 cells at 10 uM after 48 hrs by coulter counter analysis
# Format: functional
# Conditions: SK-MEL-5, 48 h, read-out: GI
# How it was run: as §1
row,SMILES,inhibition of growth at 10 µM
1,CCOC(=O)c1sc(NC(=O)CN(C)C)nc1C,< 10%

# System: MDA-MB-231
# Experiment: Growth inhibition of human MDA-MB-231 cells at 10 uM after 48 hrs by coulter counter analysis
# Format: functional
# Conditions: MDA-MB-231, 48 h, read-out: GI
# How it was run: as §1
row,SMILES,inhibition of growth at 10 µM
1,CCOC(=O)c1sc(NC(=O)CN(C)C)nc1C,< 10%

# System: SF-295
# Experiment: Growth inhibition of human SF295 cells at 10 uM after 48 hrs by coulter counter analysis
# Format: functional
# Conditions: SF-295, 48 h, read-out: GI
# How it was run: as §1
row,SMILES,inhibition of growth at 10 µM
1,CCOC(=O)c1sc(NC(=O)CN(C)C)nc1C,< 10%

# System: NCI-H322M
# Experiment: Growth inhibition of human NCI-H322M cells at 10 uM after 48 hrs by coulter counter analysis
# Format: functional
# Conditions: read-out: GI
# How it was run: as §1
row,SMILES,inhibition of growth at 10 µM
1,CCOC(=O)c1sc(NC(=O)CN(C)C)nc1C,< 10%

# System: MDA-MB-468
# Experiment: Growth inhibition of human MDA-MB-468 cells at 10 uM after 48 hrs by coulter counter analysis
# Format: functional
# Conditions: MDA-MB-468, 48 h, read-out: GI
# How it was run: as §1
row,SMILES,inhibition of growth at 10 µM
1,CCOC(=O)c1sc(NC(=O)CN(C)C)nc1C,< 10%

# System: LOX IMVI
# Experiment: Growth inhibition of human LOXIMVI cells at 10 uM after 48 hrs by coulter counter analysis
# Format: functional
# Conditions: read-out: GI
# How it was run: as §1
row,SMILES,inhibition of growth at 10 µM
1,CCOC(=O)c1sc(NC(=O)CN(C)C)nc1C,< 10%

# System: Malme-3M
# Experiment: Growth inhibition of human MALME-3M cells at 10 uM after 48 hrs by coulter counter analysis
# Format: functional
# Conditions: read-out: GI
# How it was run: as §1
row,SMILES,inhibition of growth at 10 µM
1,CCOC(=O)c1sc(NC(=O)CN(C)C)nc1C,< 10%

# System: SN12C
# Experiment: Growth inhibition of human SN12C cells at 10 uM after 48 hrs by coulter counter analysis
# Format: functional
# Conditions: read-out: GI
# How it was run: as §1
row,SMILES,inhibition of growth at 10 µM
1,CCOC(=O)c1sc(NC(=O)CN(C)C)nc1C,< 10%

# System: KM12
# Experiment: Growth inhibition of human KM12 cells at 10 uM after 48 hrs by coulter counter analysis
# Format: functional
# Conditions: KM12, 48 h, read-out: GI
# How it was run: as §1
row,SMILES,inhibition of growth at 10 µM
1,CCOC(=O)c1sc(NC(=O)CN(C)C)nc1C,< 10%

# System: not listed separately
# Experiment: Growth inhibition of human NCI-ADR-RES cells at 10 uM after 48 hrs by coulter counter analysis
# Format: functional
# Conditions: read-out: GI
# How it was run: as §1
row,SMILES,inhibition of growth at 10 µM
1,CCOC(=O)c1sc(NC(=O)CN(C)C)nc1C,< 10%

# System: ACHN
# Experiment: Growth inhibition of human ACHN cells at 10 uM after 48 hrs by coulter counter analysis
# Format: functional
# Conditions: read-out: GI
# How it was run: as §1
row,SMILES,inhibition of growth at 10 µM
1,CCOC(=O)c1sc(NC(=O)CN(C)C)nc1C,< 10%

# System: not listed separately
# Experiment: Growth inhibition of human Hs 578T cells at 10 uM after 48 hrs by coulter counter analysis
# Format: functional
# Conditions: read-out: GI
# How it was run: as §1
row,SMILES,inhibition of growth at 10 µM
1,CCOC(=O)c1sc(NC(=O)CN(C)C)nc1C,< 10%

# System: OVCAR-8
# Experiment: Growth inhibition of human OVCAR8 cells at 10 uM after 48 hrs by coulter counter analysis
# Format: functional
# Conditions: OVCAR-8, 48 h, read-out: GI
# How it was run: as §1
row,SMILES,inhibition of growth at 10 µM
1,CCOC(=O)c1sc(NC(=O)CN(C)C)nc1C,< 10%

# System: SW-620
# Experiment: Growth inhibition of human SW620 cells at 10 uM after 48 hrs by coulter counter analysis
# Format: functional
# Conditions: SW-620, 48 h, read-out: GI
# How it was run: (§2)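 Single-dose screen in the NCI 60 cell line panel. Cells grown in RPMI 1640 with 10% FBS. Compounds dissolved in DMSO and diluted in phosphate buffered saline, final DMSO under 1%. Duplicate wells seeded from culture at 6 × 10⁴ cells/ml. Incubated 48 h at 37 °C, humidified, 5% CO2. Cells diluted tenfold in saline and Coulter-counted. Percent growth inhibition computed against PBS/DMSO controls.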
row,SMILES,inhibition of growth at 10 µM
1,CCOC(=O)c1sc(NC(=O)CN(C)C)nc1C,< 10%

# System: MDA-MB-435
# Experiment: Growth inhibition of human MDA-MB-435 cells at 10 uM after 48 hrs by coulter counter analysis
# Format: functional
# Conditions: MDA-MB-435, 48 h, read-out: GI
# How it was run: as §1
row,SMILES,inhibition of growth at 10 µM
1,CCOC(=O)c1sc(NC(=O)CN(C)C)nc1C,< 10%

# System: UO-31
# Experiment: Growth inhibition of human UO31 cells at 10 uM after 48 hrs by coulter counter analysis
# Format: functional
# Conditions: UO-31, 48 h, read-out: GI
# How it was run: as §2
row,SMILES,inhibition of growth at 10 µM
1,CCOC(=O)c1sc(NC(=O)CN(C)C)nc1C,14.8%

# System: COLO 205
# Experiment: Growth inhibition of human COLO205 cells at 10 uM after 48 hrs by coulter counter analysis
# Format: functional
# Conditions: COLO 205, 48 h, read-out: GI
# How it was run: as §1
row,SMILES,inhibition of growth at 10 µM
1,CCOC(=O)c1sc(NC(=O)CN(C)C)nc1C,< 10%

# System: NCI-H522
# Experiment: Growth inhibition of human NCI-H522 cells at 10 uM after 48 hrs by coulter counter analysis
# Format: functional
# Conditions: NCI-H522, 48 h, read-out: GI
# How it was run: as §1
row,SMILES,inhibition of growth at 10 µM
1,CCOC(=O)c1sc(NC(=O)CN(C)C)nc1C,< 10%

# System: HCC 2998
# Experiment: Growth inhibition of human HCC2998 cells at 10 uM after 48 hrs by coulter counter analysis
# Format: functional
# Conditions: HCC 2998, 48 h, read-out: GI
# How it was run: as §1
row,SMILES,inhibition of growth at 10 µM
1,CCOC(=O)c1sc(NC(=O)CN(C)C)nc1C,< 10%

# System: SK-MEL-2
# Experiment: Growth inhibition of human SK-MEL-2 cells at 10 uM after 48 hrs by coulter counter analysis
# Format: functional
# Conditions: SK-MEL-2, 48 h, read-out: GI
# How it was run: as §1
row,SMILES,inhibition of growth at 10 µM
1,CCOC(=O)c1sc(NC(=O)CN(C)C)nc1C,< 10%

# System: OVCAR-3
# Experiment: Growth inhibition of human OVCAR3 cells at 10 uM after 48 hrs by coulter counter analysis
# Format: functional
# Conditions: OVCAR-3, 48 h, read-out: GI
# How it was run: as §1
row,SMILES,inhibition of growth at 10 µM
1,CCOC(=O)c1sc(NC(=O)CN(C)C)nc1C,< 10%

# System: NCI-H226
# Experiment: Growth inhibition of human NCI-H226 cells at 10 uM after 48 hrs by coulter counter analysis
# Format: functional
# Conditions: NCI-H226, 48 h, read-out: GI
# How it was run: as §1
row,SMILES,inhibition of growth at 10 µM
1,CCOC(=O)c1sc(NC(=O)CN(C)C)nc1C,< 10%

# System: RPMI-8226
# Experiment: Growth inhibition of human RPMI8226 cells at 10 uM after 48 hrs by coulter counter analysis
# Format: functional
# Conditions: RPMI-8226, 48 h, read-out: GI
# How it was run: as §1
row,SMILES,inhibition of growth at 10 µM
1,CCOC(=O)c1sc(NC(=O)CN(C)C)nc1C,< 10%

# System: BT-549
# Experiment: Growth inhibition of human BT549 cells at 10 uM after 48 hrs by coulter counter analysis
# Format: functional
# Conditions: BT-549, 48 h, read-out: GI
# How it was run: as §1
row,SMILES,inhibition of growth at 10 µM
1,CCOC(=O)c1sc(NC(=O)CN(C)C)nc1C,< 10%

# System: SF-539
# Experiment: Growth inhibition of human SF539 cells at 10 uM after 48 hrs by coulter counter analysis
# Format: functional
# Conditions: SF-539, 48 h, read-out: GI
# How it was run: as §1
row,SMILES,inhibition of growth at 10 µM
1,CCOC(=O)c1sc(NC(=O)CN(C)C)nc1C,< 10%

# System: M14
# Experiment: Growth inhibition of human M14 cells at 10 uM after 48 hrs by coulter counter analysis
# Format: functional
# Conditions: M14, 48 h, read-out: GI
# How it was run: as §1
row,SMILES,inhibition of growth at 10 µM
1,CCOC(=O)c1sc(NC(=O)CN(C)C)nc1C,< 10%

# System: SR
# Experiment: Growth inhibition of human SR cells at 10 uM after 48 hrs by coulter counter analysis
# Format: functional
# Conditions: read-out: GI
# How it was run: as §2
row,SMILES,inhibition of growth at 10 µM
1,CCOC(=O)c1sc(NC(=O)CN(C)C)nc1C,< 10%

# System: HOP-92
# Experiment: Growth inhibition of human HOP92 cells at 10 uM after 48 hrs by coulter counter analysis
# Format: functional
# Conditions: HOP-92, 48 h, read-out: GI
# How it was run: as §1
row,SMILES,inhibition of growth at 10 µM
1,CCOC(=O)c1sc(NC(=O)CN(C)C)nc1C,< 10%

# System: HCT-15
# Experiment: Growth inhibition of human HCT15 cells at 10 uM after 48 hrs by coulter counter analysis
# Format: functional
# Conditions: HCT-15, 48 h, read-out: GI
# How it was run: as §1
row,SMILES,inhibition of growth at 10 µM
1,CCOC(=O)c1sc(NC(=O)CN(C)C)nc1C,< 10%

# System: UACC-62
# Experiment: Growth inhibition of human UACC62 cells at 10 uM after 48 hrs by coulter counter analysis
# Format: functional
# Conditions: UACC-62, 48 h, read-out: GI
# How it was run: as §2
row,SMILES,inhibition of growth at 10 µM
1,CCOC(=O)c1sc(NC(=O)CN(C)C)nc1C,< 10%

# System: IGROV-1
# Experiment: Growth inhibition of human IGROV1 cells at 10 uM after 48 hrs by coulter counter analysis
# Format: functional
# Conditions: IGROV-1, 48 h, read-out: GI
# How it was run: as §1
row,SMILES,inhibition of growth at 10 µM
1,CCOC(=O)c1sc(NC(=O)CN(C)C)nc1C,< 10%

# System: OVCAR-4
# Experiment: Growth inhibition of human OVCAR4 cells at 10 uM after 48 hrs by coulter counter analysis
# Format: functional
# Conditions: OVCAR-4, 48 h, read-out: GI
# How it was run: as §1
row,SMILES,inhibition of growth at 10 µM
1,CCOC(=O)c1sc(NC(=O)CN(C)C)nc1C,< 10%

# System: T47D
# Experiment: Growth inhibition of human T47D cells at 10 uM after 48 hrs by coulter counter analysis
# Format: functional
# Conditions: read-out: GI
# How it was run: as §2
row,SMILES,inhibition of growth at 10 µM
1,CCOC(=O)c1sc(NC(=O)CN(C)C)nc1C,< 10%

# System: MCF7
# Experiment: Growth inhibition of human MCF7 cells at 10 uM after 48 hrs by coulter counter analysis
# Format: functional
# Conditions: MCF7, 48 h, read-out: GI
# How it was run: as §1
row,SMILES,inhibition of growth at 10 µM
1,CCOC(=O)c1sc(NC(=O)CN(C)C)nc1C,< 10%

# System: SF-268
# Experiment: Growth inhibition of human SF268 cells at 10 uM after 48 hrs by coulter counter analysis
# Format: functional
# Conditions: SF-268, 48 h, read-out: GI
# How it was run: as §1
row,SMILES,inhibition of growth at 10 µM
1,CCOC(=O)c1sc(NC(=O)CN(C)C)nc1C,< 10%
